Bioassay records as filed in PubChem BioAssay.
PKD1 kinase inh: inhibitors of human PKD1 kinase, biochemical, fluorescence polarization; Serine/threonine-protein kinase D1 (Homo sapiens), Q15139; PKD1 kinase fluorescence polarization assay; inhibition, % (no concentration beside the values); hit rate 0.056% among 200,000
Target sequence (Q15139 whole entry, looked up): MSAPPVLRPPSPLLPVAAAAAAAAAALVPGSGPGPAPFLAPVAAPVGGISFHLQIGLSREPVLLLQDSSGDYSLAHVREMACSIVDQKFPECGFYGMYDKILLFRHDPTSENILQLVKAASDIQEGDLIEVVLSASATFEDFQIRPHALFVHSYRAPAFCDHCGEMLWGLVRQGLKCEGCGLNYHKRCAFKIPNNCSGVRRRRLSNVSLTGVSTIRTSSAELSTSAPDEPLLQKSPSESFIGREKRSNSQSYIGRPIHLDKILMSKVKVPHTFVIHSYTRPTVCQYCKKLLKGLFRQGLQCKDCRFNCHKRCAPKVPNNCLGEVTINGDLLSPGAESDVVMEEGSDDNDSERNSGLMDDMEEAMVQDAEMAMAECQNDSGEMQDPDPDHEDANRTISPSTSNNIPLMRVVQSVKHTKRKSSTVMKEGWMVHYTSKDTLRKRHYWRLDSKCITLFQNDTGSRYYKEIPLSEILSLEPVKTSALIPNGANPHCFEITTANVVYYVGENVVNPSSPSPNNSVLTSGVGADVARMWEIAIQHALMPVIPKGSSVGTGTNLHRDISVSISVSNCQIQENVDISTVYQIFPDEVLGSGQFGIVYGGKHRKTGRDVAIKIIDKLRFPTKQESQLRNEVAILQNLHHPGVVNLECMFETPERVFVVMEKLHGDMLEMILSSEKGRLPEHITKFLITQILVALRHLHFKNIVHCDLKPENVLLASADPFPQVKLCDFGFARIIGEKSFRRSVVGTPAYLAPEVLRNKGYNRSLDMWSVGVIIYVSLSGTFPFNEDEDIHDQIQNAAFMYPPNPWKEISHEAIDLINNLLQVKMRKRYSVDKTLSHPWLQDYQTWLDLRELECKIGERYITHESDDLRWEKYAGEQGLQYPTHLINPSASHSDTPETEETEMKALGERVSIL
CHOP inhibitor: inhibitors of CHOP promoter induction, primary screen, cell-based, unfolded protein response, luciferase reporter | CHO-K1 CHOP-promoter luciferase, tunicamycin-induced, 15-18 h | inhibition, % at 10 µM | hit rate 3.8% among 220,000 | AID 2732, 2010;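 active means compounds that reduced the stress-induced luciferase reporter signal by more than about 70% of percent inhibition, limit read from the data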
Lmaj promast: Leishmania major promastigote growth inhibition, primary screen. Leishmania major promastigotes, resazurin fluorescence viability. inhibition, % at 10 µM. hit rate 9% among 200,000. AID 1063, 2008;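 further: promastigotes grown with compound for 44 hours at 28 °C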
Arbovirus inh: antivirals against arbovirus infection, primary screen, cell-based, full library, 10K replicate subset | arbovirus infection cell-based antiviral screen | inhibition, % at 10 µM | hit rate 0.37% among 200,000; in the data active means inhibition above about 30%
Wee1 stabilizer: Wee1 degradation inhibitors, primary screen, cell-based, HeLa, Wee1K328M-luciferase, luminescence; Wee1-like protein kinase (Homo sapiens), P30291; HeLa Luc-Wee1K328M stability; 100% = proteasome inhibitor MG132 effect; reporter increase, % at 5 µM; hit rate 1.2% among 220,000; AID 1321, 2008;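 active means activation above the mean of all tested compounds plus 3 SD, set per screening run, cut at about 8.8% in these data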;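 further: cells exposed to compound for 20 h before luminescence read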
Rad51 HR inh: human RAD51 strand exchange inhibitors, primary screen, biochemical, fluorescence. inhibition, % at 10 µM. DNA repair protein RAD51 homolog 1 (Homo sapiens), Q06609. hRad51 DNA strand exchange, fluorescence dequenching. AID 1385, 2008. hit rate 0.085% among 200,000;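 active means inhibition above 40% at the single screening dose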
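material = hRad51 filaments on single-stranded DNA | timing = filaments 15 min 37 °C, then compound 30 min | signal = FRET fluorescence dequenching, excitation 485 nm, emission 520 nm | benchmarks = control wells and blank wells on each plate | evaluation = percent inhibition relative to plate controls and blanks | compound = 10 µM final, single point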
Numbers stand for hits. In the library only some 12% were active in any assay of this set; here they are far more common. Unless noted, no stated cut-off is given here; in the data, active means inhibition above about 50%; inactive means the rest.

`COc1ccccc1NC(=S)N1CCC(NC(=O)NC23CC4CC(CC(C4)C2)C3)CC1` gave PKD1 kinase inh inactive, CHOP inhibitor inactive, Lmaj promast 97, Arbovirus inh inactive, Wee1 stabilizer inactive and Rad51 HR inh inactive.
For C/C(=N\OCC(=O)Nc1ccc2c(c1)OCCO2)c1ccc2c(c1)OCCO2 the results were PKD1 kinase inh inactive, CHOP inhibitor inactive, Lmaj promast inactive, Arbovirus inh inactive, Wee1 stabilizer inactive and Rad51 HR inh inactive.
For Cc1ccc(SCc2[nH]nc3c2C(c2ccc(C)o2)C(C#N)=C(N)O3)cc1 (stereo unspecified) the results were PKD1 kinase inh inactive, CHOP inhibitor inactive, Lmaj promast 86, Arbovirus inh inactive and Wee1 stabilizer inactive.
`Cc1ccc(C(=O)NC(=S)NNC(=O)COc2ccccc2C)cc1` gave PKD1 kinase inh inactive, CHOP inhibitor 103, Lmaj promast inactive, Arbovirus inh inactive, Wee1 stabilizer inactive and Rad51 HR inh inactive.
`Cn1nnc(NC(=S)NC(=O)Cc2ccccc2)n1` gave PKD1 kinase inh inactive, CHOP inhibitor inactive, Lmaj promast inactive, Arbovirus inh inactive, Wee1 stabilizer inactive and Rad51 HR inh inactive.
`Cc1ccc(NC(=O)c2ccc(-c3nn(C)c(=O)c4ccccc34)cc2)cc1` gave PKD1 kinase inh inactive, CHOP inhibitor 74, Lmaj promast inactive, Arbovirus inh inactive, Wee1 stabilizer inactive and Rad51 HR inh inactive.
For Cc1cc(C)c(C#N)c(SCC(=O)c2ccc(Cl)cc2Cl)n1 the results were PKD1 kinase inh inactive, CHOP inhibitor inactive, Lmaj promast 100, Arbovirus inh inactive and Wee1 stabilizer inactive.
For COc1ccc(-c2nnc(N3CCC(C)CC3)c3ccccc23)cc1 the results were PKD1 kinase inh inactive, CHOP inhibitor 85, Lmaj promast inactive, Arbovirus inh inactive and Wee1 stabilizer inactive.
`Clc1ccc(Cn2c(-c3cccnc3Cl)nc3ccccc32)c(Cl)c1` gave PKD1 kinase inh inactive, CHOP inhibitor inactive, Lmaj promast 98.6, Arbovirus inh inactive, Wee1 stabilizer inactive and Rad51 HR inh inactive.
C=C(C)c1cccc(C(C)(C)NC(=O)Nc2ccc(OC)cc2)c1 was read as PKD1 kinase inh inactive, CHOP inhibitor inactive, Lmaj promast inactive, Arbovirus inh inactive, Wee1 stabilizer inactive and Rad51 HR inh inactive.
Screening Cc1nc(Nc2ccc(S(=O)(=O)N3CCCCC3C)cc2)c2nnn(Cc3ccccc3)c2n1 (stereo unspecified) returned PKD1 kinase inh inactive, CHOP inhibitor 74, Lmaj promast 90, Arbovirus inh inactive, Wee1 stabilizer inactive and Rad51 HR inh inactive.
COC(=O)Cn1c(=NC(=O)c2ccc([N+](=O)[O-])s2)sc2cc(Br)ccc21 was read as PKD1 kinase inh inactive, CHOP inhibitor inactive, Lmaj promast 100, Arbovirus inh inactive, Wee1 stabilizer inactive and Rad51 HR inh inactive.
O=C(O)CCCCCCCCCCCc1ccccc1 was read as PKD1 kinase inh inactive, CHOP inhibitor inactive, Lmaj promast inactive, Arbovirus inh inactive, Wee1 stabilizer inactive and Rad51 HR inh inactive.
O=C(CC(Nc1ccc(F)cc1)C(=O)O)c1ccccc1 (stereo unspecified) was read as PKD1 kinase inh inactive, CHOP inhibitor inactive, Lmaj promast 61, Arbovirus inh inactive, Wee1 stabilizer inactive and Rad51 HR inh inactive.
CC(C)Oc1ccc(-c2nc(NCC3CCCO3)c3ccccc3n2)cc1 (stereo unspecified) was read as CHOP inhibitor inactive, Wee1 stabilizer inactive and Rad51 HR inh inactive.
`COc1ccc(COc2ccccc2C(=O)Nc2ccccn2)cc1[N+](=O)[O-]` gave PKD1 kinase inh inactive, CHOP inhibitor inactive, Lmaj promast 61.6, Arbovirus inh inactive, Wee1 stabilizer inactive and Rad51 HR inh inactive.
Cc1cccc(C)c1OC(=O)CCN1C(=O)C2C3C=CC(C4CC34)C2C1=O (stereo unspecified) was read as PKD1 kinase inh inactive, CHOP inhibitor inactive, Lmaj promast inactive, Arbovirus inh inactive, Wee1 stabilizer inactive and Rad51 HR inh inactive.
For Cc1ccccc1OCCCC(=O)Nc1ccc(Br)cc1 the results were PKD1 kinase inh inactive, CHOP inhibitor 96, Lmaj promast inactive, Arbovirus inh inactive, Wee1 stabilizer inactive and Rad51 HR inh inactive.
For CCOc1ccc(/C(CCC(=O)O)=N/NC(=S)NC(C)C)cc1 the results were PKD1 kinase inh inactive, CHOP inhibitor inactive, Lmaj promast inactive, Arbovirus inh inactive, Wee1 stabilizer inactive and Rad51 HR inh inactive.
Screening Cc1ccc(C(=O)CSc2nc(C(C)C)nc3ccccc23)cc1 returned PKD1 kinase inh inactive, CHOP inhibitor inactive, Lmaj promast inactive, Arbovirus inh inactive, Wee1 stabilizer inactive and Rad51 HR inh inactive.
CN(C)S(=O)(=O)c1ccc(Cl)c(NC(=O)CSc2nc3ccccc3c(=O)n2CCCN2CCOCC2)c1 was read as PKD1 kinase inh inactive, CHOP inhibitor inactive, Lmaj promast inactive, Arbovirus inh inactive, Wee1 stabilizer inactive and Rad51 HR inh inactive.
`COc1cc2c(cc1OC)CN(C(=O)c1cccc([N+](=O)[O-])c1)CC2` gave CHOP inhibitor inactive and Wee1 stabilizer 10.
For COc1ccc(-c2csc(N(Cc3ccco3)C(=O)c3cccs3)n2)cc1 the results were CHOP inhibitor inactive, Wee1 stabilizer inactive and Rad51 HR inh inactive.
N#Cc1c(Cl)nsc1NN was read as PKD1 kinase inh inactive, CHOP inhibitor inactive, Lmaj promast inactive, Arbovirus inh inactive, Wee1 stabilizer inactive and Rad51 HR inh inactive.
`COc1ccc(OC)c2c1C(=O)C(Cl)=C(Cl)C2=O` gave CHOP inhibitor 106.1, Wee1 stabilizer inactive and Rad51 HR inh inactive.
For CCOc1ccc(-n2c(C)nc3cc(C(=O)NCc4ccc5c(c4)OCO5)ccc32)cc1 the results were PKD1 kinase inh inactive, CHOP inhibitor inactive, Lmaj promast inactive, Arbovirus inh inactive, Wee1 stabilizer inactive and Rad51 HR inh inactive.
`COc1ccccc1-c1cc(C(F)(F)F)nc(S(=O)(=O)CCCC(=O)N2CCCCC2C)n1` (stereo unspecified) gave PKD1 kinase inh inactive, Lmaj promast inactive, Arbovirus inh inactive, Wee1 stabilizer inactive and Rad51 HR inh inactive.
`COC(=O)c1cc(NS(=O)(=O)c2ccc(C)c3ccccc23)ccc1N1CCOCC1` gave CHOP inhibitor inactive, Wee1 stabilizer 9.0 and Rad51 HR inh inactive.
